Screens: PubChem BioAssay, Broad Institute
rRNA inh HTS: inhibitors of bacterial rRNA selective over humanized ribosomes; E. coli WT GFP vs humanized-ribosome RFP mutants, fluorescence, 24 h; active compounds read low; DMSO median 0, no signal -100; GFP signal change (wild-type ribosome), % (concentration not given with the values); actives 1.6% (n = 350,000);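 active = significant combined selectivity score with lowered wild-type GFP, culture density cut under 30%, mutant RFP and density less affected; inactive = any of these conditions unmet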
HIV Env fusion: blocks HIV Env-driven cell-cell fusion | inhibition, % at 12.3 µM | HeLa-JRFL Env/CEM21 cell fusion, luciferase | actives 1.1% (n = 360,000) | AID 651610;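 active = mean replicate inhibition score of at least 50 and every replicate individually at or above 50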
FN deposit inh: fibronectin deposition inhibition. AH1F fibroblasts, Alexa488-fibronectin deposition fluorescence, overnight. inhibition, % at 12.6 µM. actives 0.086% (n = 350,000);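 active = mean inhibition across replicates of 30% or more, regardless of how many single replicates reach that level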
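Material: AH1F fibroblast monolayer depositing Alexa488-labelled fibronectin into matrix / Amount: 10000 AH1F cells per well / Signal: fluorescence 485/525 nm / Medium: DMEM, 2% serum / Compound: single dose, pinned / Incubation: 1 h cell adhesion before compound, then overnight fibronectin incubation / Reagent: Alexa488-FN, 24 nM final / Read-out: inhibition of fibronectin deposition signal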
PDI turbidity: PDI (human) enzyme inhibition; P07237; PDI insulin aggregation turbidity, A650, 90 min; inhibition, % at 10 µM; actives 0.052% (n = 350,000);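 active = mean inhibition across replicates of 30% or more, whatever share of single replicates reach that level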
ERp5 inh: blocks human ERp5 reductase activity on insulin | Q15084 | ERp5 insulin aggregation, absorbance 650 nm, 90 min | inhibition, % at 9.99 µM | actives 0.05% (n = 350,000);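 active = mean replicate inhibition above about 25%, with every replicate also reaching it, limit read from the data, passing the limit was not always enough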
Target sequence (Q15084 whole entry, looked up): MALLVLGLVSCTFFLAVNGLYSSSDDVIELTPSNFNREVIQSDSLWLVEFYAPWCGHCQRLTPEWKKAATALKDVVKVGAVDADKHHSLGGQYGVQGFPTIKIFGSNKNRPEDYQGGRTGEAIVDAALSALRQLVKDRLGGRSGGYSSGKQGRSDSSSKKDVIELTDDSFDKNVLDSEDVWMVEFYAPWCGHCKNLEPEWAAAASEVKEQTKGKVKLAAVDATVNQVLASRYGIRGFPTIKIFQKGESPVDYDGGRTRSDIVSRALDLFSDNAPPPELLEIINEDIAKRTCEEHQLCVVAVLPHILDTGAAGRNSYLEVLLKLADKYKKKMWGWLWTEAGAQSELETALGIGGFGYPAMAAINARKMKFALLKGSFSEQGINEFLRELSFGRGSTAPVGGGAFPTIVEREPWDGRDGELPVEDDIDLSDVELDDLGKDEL
PvdQ inh: blocks Pseudomonas aeruginosa PvdQ acylase activity | purified PvdQ acylase, fluorescence plate reader | actives 0.063% (n = 340,000) | AID 488965 | inhibition, % at 10 µM; in the data active = inhibition above about 30%, passing the limit was not always enough
Hits are given with their value; [ ] = dose if it differs, or a comment. The list is not random: actives were taken first. Their share in the collection is about 2.2%.

`CC1CCC(NC(=O)CCn2ccc3cc(S(=O)(=O)N4CCCC4)ccc32)CC1` (stereo unspecified) gave rRNA inh HTS inactive, HIV Env fusion 73.3, FN deposit inh inactive, PDI turbidity inactive, ERp5 inh inactive and PvdQ inh inactive.
Cc1cc(C)n2ncc(C(=O)NCc3ccc(Cl)cc3)c2n1 was read as HIV Env fusion inactive, FN deposit inh 46.0, PDI turbidity inactive and PvdQ inh inactive.
`CCOC(=O)[C@@H]1[C@H]2COc3ccc(Br)cc3[C@@H]2N2C(=O)N(c3ccc(OC)cc3)C(=O)[C@@]12C` gave rRNA inh HTS inactive, HIV Env fusion inactive, FN deposit inh inactive, PDI turbidity inactive, ERp5 inh inactive and PvdQ inh inactive.
CCOc1cc(N2CCOCC2)c(OCC)cc1NC(=O)COC(=O)CCOc1ccc(C(C)(C)C)cc1 was read as rRNA inh HTS inactive, HIV Env fusion inactive, FN deposit inh inactive, PDI turbidity inactive, ERp5 inh inactive and PvdQ inh inactive.
For C=C1C(=O)O[C@H]2C[C@H]1[C@@H](OC(C)=O)C/C(C)=C/CC/C(C)=C\CC[C@]2(C)O the results were HIV Env fusion 81, FN deposit inh inactive, PDI turbidity inactive, ERp5 inh inactive and PvdQ inh inactive.
Screening C[C@H]1CN([C@@H](C)CO)C(=O)c2cc(-c3cccc(F)c3)cnc2O[C@H]1CN(C)C(=O)C1CC1 returned rRNA inh HTS inactive and HIV Env fusion inactive.
O=C(C[C@@H]1C=C[C@@H](NC(=O)CC2CC2)[C@H](CO)O1)NCc1ccc(Cl)cc1 was read as rRNA inh HTS inactive, HIV Env fusion 55.2[16.7 µM] and ERp5 inh inactive.
`O=C(C[C@@H]1C=C[C@H](NC(=O)Nc2ccccc2F)[C@@H](CO)O1)NCc1ccc(-c2ccccc2)cc1` gave rRNA inh HTS inactive, HIV Env fusion inactive, FN deposit inh inactive and ERp5 inh inactive.
`C/C(=N\NC(=O)COc1ccc(C)cc1Br)c1cc([N+](=O)[O-])cs1` gave rRNA inh HTS -23.3, HIV Env fusion inactive, PDI turbidity inactive, ERp5 inh inactive and PvdQ inh inactive.
`O=C(Nc1ccccc1)c1ccc(CN2CCc3ccccc3C2)cc1` gave rRNA inh HTS inactive, HIV Env fusion 61, FN deposit inh inactive, PDI turbidity inactive, ERp5 inh inactive and PvdQ inh inactive.
For O=C(Nc1nnc([C@H]2C[C@H](O)[C@@H](CO)O2)s1)Nc1cccc(Cl)c1Cl the results were rRNA inh HTS -25.1, HIV Env fusion inactive, FN deposit inh inactive, PDI turbidity inactive and ERp5 inh inactive.
Screening COCC(=O)N1CC2(C1)[C@H](c1ccccc1)[C@@H](CO)N2C(=O)c1ccncc1 returned rRNA inh HTS inactive and ERp5 inh inactive.
O=C(COC(=O)c1cc([N+](=O)[O-])ccc1N1CCOCC1)Nc1ccc(Cl)cc1 was read as rRNA inh HTS -34, HIV Env fusion inactive, FN deposit inh inactive, PDI turbidity inactive, ERp5 inh inactive and PvdQ inh inactive.
`CCOC(=O)c1c(C)[nH]c(C(=O)Nc2ccc(NC(C)=O)cc2)c1C` gave rRNA inh HTS -27, HIV Env fusion inactive, FN deposit inh inactive, PDI turbidity inactive, ERp5 inh inactive and PvdQ inh inactive.
Screening CO[C@H]1CN(C)C(=O)c2ccc(NC(=O)C3CC3)cc2OC[C@@H](C)N(C(C)=O)C[C@@H]1C returned rRNA inh HTS inactive, HIV Env fusion 62.0[16.7 µM], FN deposit inh inactive and ERp5 inh inactive.
`NC(=O)NC(=O)CSc1nc(C2CCCCC2)n(-c2ccccc2)n1` gave rRNA inh HTS inactive, HIV Env fusion inactive, FN deposit inh inactive, PDI turbidity inactive, ERp5 inh inactive and PvdQ inh inactive.
O=C(NCCc1ccc(F)cc1)c1cccc(NC(=O)c2ccccc2)c1 was read as rRNA inh HTS -22.1, HIV Env fusion inactive, FN deposit inh inactive, PDI turbidity inactive, ERp5 inh inactive and PvdQ inh inactive.
Screening COc1ccc(C(=O)Nc2cc(C(=O)O)cc(C(=O)O)c2)cc1Cl returned rRNA inh HTS inactive, HIV Env fusion inactive, FN deposit inh inactive, PDI turbidity inactive, ERp5 inh inactive and PvdQ inh inactive.
CCCNC(=O)N(C)C[C@@H]1Oc2cc(C3=CCCCC3)ccc2S(=O)(=O)N([C@@H](C)CO)C[C@@H]1C was read as rRNA inh HTS inactive, HIV Env fusion inactive, FN deposit inh inactive and ERp5 inh inactive.
For NC(=S)n1[nH]c(-c2ccc([N+](=O)[O-])cc2)c(N=Nc2cccc([N+](=O)[O-])c2)c1=O the results were rRNA inh HTS inactive, HIV Env fusion 63.3, FN deposit inh inactive, PDI turbidity inactive, ERp5 inh inactive and PvdQ inh inactive.
COc1cccc(N2CCN(CC(=O)NC(C)c3ccccc3)CC2)c1 (stereo unspecified) was read as rRNA inh HTS inactive, HIV Env fusion inactive, FN deposit inh inactive, PDI turbidity inactive, ERp5 inh inactive and PvdQ inh inactive.
Screening O=C(O)C[C@@H]1C=C[C@H](NC(=O)Nc2ccccc2)[C@H](CO)O1 returned rRNA inh HTS inactive, HIV Env fusion 57.8[16.7 µM], FN deposit inh inactive and ERp5 inh inactive.
COCC(=O)N(C)C[C@H]1Oc2cc(-c3ccccc3F)ccc2S(=O)(=O)N([C@H](C)CO)C[C@H]1C was read as rRNA inh HTS inactive, HIV Env fusion inactive, FN deposit inh inactive and ERp5 inh inactive.
Screening COc1cccc(Oc2cn[nH]c2-c2ccc(O)cc2O)c1 returned PDI turbidity inactive and PvdQ inh inactive.
Screening C[C@H]1CN([C@@H](C)CO)C(=O)Cc2cc(NC(=O)CCCCCC(=O)Nc3ccccc3N)ccc2O[C@H]1CN(C)C(=O)Nc1ccccc1 returned rRNA inh HTS inactive, HIV Env fusion inactive and ERp5 inh inactive.
CC(C)C[C@H]1CNC(=S)N1C[C@H]1CCCN1C[C@H](Cc1ccccc1)N1C[C@H](Cc2ccc(O)cc2)N(CC2CCCCCC2)C1=S was read as HIV Env fusion inactive, FN deposit inh inactive and ERp5 inh inactive.
`COc1ccc(C(=O)NC(=S)NCc2ccccc2)cc1OC` gave rRNA inh HTS inactive, HIV Env fusion inactive, PDI turbidity inactive, ERp5 inh inactive and PvdQ inh inactive.
For CCOC(=O)C1CCN(c2ncnc3c(C)csc23)CC1 the results were rRNA inh HTS -25, HIV Env fusion inactive, FN deposit inh inactive, PDI turbidity inactive, ERp5 inh inactive and PvdQ inh inactive.
Screening CC(C)CC#Cc1ccc2c(c1)O[C@@H](CN(C)S(=O)(=O)c1ccc(F)cc1)[C@@H](C)CN([C@@H](C)CO)S2(=O)=O returned rRNA inh HTS inactive, HIV Env fusion inactive and FN deposit inh inactive.
CC(C)NC(=O)N(C)C[C@H]1Oc2cc(-c3ccncc3)ccc2S(=O)(=O)N([C@@H](C)CO)C[C@@H]1C was read as rRNA inh HTS inactive, HIV Env fusion inactive, FN deposit inh inactive and ERp5 inh inactive.
